Measured values published in ChEMBL document CHEMBL3244146, “Pyranenamines: a new series of antiallergic compounds” (1979).

Experiments:
Rattus norvegicus [1] = assay: Antiallergic activity in rat assessed as inhibition of egg albumin-induced passive cutaneous anaphylaxis at 100 mg/kg, iv treated for 30 secs followed by egg albumin-challenge measured after 30 mins relative to control; type: functional; settings: 0.5 h
Rattus norvegicus [2] = assay: Antiallergic activity in rat assessed as inhibition of egg albumin-induced passive cutaneous anaphylaxis at 0.25 mg/kg, iv treated for 30 secs followed by egg albumin-challenge measured after 30 mins relative to control; type: functional; settings: 0.5 h
Rattus norvegicus [3] = assay: Antiallergic activity in rat assessed as inhibition of egg albumin-induced passive cutaneous anaphylaxis at 25 mg/kg, po treated for 15 mins followed by egg albumin-challenge measured after 30 mins relative to control; type: functional
Outline: (§1)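 Oral PCA in rats: intradermal antiserum at four back sites (dose giving ~12×12 mm wheal), compound po 48 h later, 15 min before iv challenge with 0.5 mL saline containing 5 mg Evans blue plus 5 mg egg albumin; skin bluing read 30 min after challenge on two axes per wheal; six rats per dose versus ≥6 vehicle controls; percent inhibition from mean wheal size, one-sided t test.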

Rattus norvegicus [4] = assay: Ratio of antiallergic activity in iv dosed rat to antiallergic activity in po dosed rat; type: functional
Lung [5] = assay: Antiallergic activity in passively sensitized albino rat lungs assessed as inhibition of antigen-induced histamine release at 1 x 10^-8 M by fluorometric analysis relative to control; type: functional
Outline: (§2)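 Fragmented lung from adult male Charles River albino rats, passively sensitized, then antigen-challenged with compound present; released histamine measured fluorometrically; inhibition reported relative to control, with replicate count given as number of separate lung preparations.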

[6] = Antiallergic activity in passively sensitized rhesus monkey lungs assessed as inhibition of antigen-induced histamine release at 1 x 10^-6 M by fluorometric analysis relative to control; type: functional, Macaca mulatta, Lung
Outline: (§3)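 Passively sensitized fragmented lung from a young adult male rhesus monkey, challenged with IgE-antihuman IgE; histamine release measured fluorometrically and SRS-A estimated by guinea pig ileum bioassay; inhibition relative to control; replicates given as number of separate lung preparations.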

Rattus norvegicus [7] = assay: Antiallergic activity in rat assessed as inhibition of egg albumin-induced passive cutaneous anaphylaxis at 0.7 mg/kg, iv treated for 30 secs followed by egg albumin-challenge measured after 30 mins relative to control; type: functional; settings: 0.5 h
Lung [8] = assay: Antiallergic activity in passively sensitized albino rat lungs assessed as inhibition of antigen-induced histamine release at 1 x 10^-5 M by fluorometric analysis relative to control; type: functional; outline: as §2
Lung [9] = assay: Antiallergic activity in passively sensitized albino rat lungs assessed as inhibition of antigen-induced histamine release at 1 x 10^-7 M by fluorometric analysis relative to control; type: functional; outline: as §2
[10] = Antiallergic activity in passively sensitized rhesus monkey lungs assessed as inhibition of antigen-induced slow reacting substance of anaphylaxis release at 1 x 10^-4 M relative to control; type: functional, Macaca mulatta, Lung; outline: as §3
[11] = Antiallergic activity in passively sensitized rhesus monkey lungs assessed as inhibition of antigen-induced slow reacting substance of anaphylaxis release; type: functional, Macaca mulatta, Lung; outline: as §3
Lung [12] = assay: Antiallergic activity in passively sensitized albino rat lungs assessed as inhibition of antigen-induced histamine release at 1 x 10^-6 M by fluorometric analysis relative to control; type: functional; outline: as §2
Rattus norvegicus [13] = assay: Antiallergic activity in po dosed rat assessed as inhibition of egg albumin-induced passive cutaneous anaphylaxis treated for 15 mins followed by egg albumin-challenge measured after 30 mins; type: functional; settings: read-out: ID50 (the source's name); outline: as §1
[14] = Antiallergic activity in passively sensitized rhesus monkey lungs assessed as inhibition of antigen-induced slow reacting substance of anaphylaxis release at 5 x 10^-5 M relative to control; type: functional, Macaca mulatta, Lung; outline: as §3
[15] = Antiallergic activity in passively sensitized rhesus monkey lungs assessed as inhibition of antigen-induced histamine release by fluorometric analysis; type: functional, Macaca mulatta, Lung; outline: as §3
[16] = Antiallergic activity in passively sensitized rhesus monkey lungs assessed as inhibition of antigen-induced slow reacting substance of anaphylaxis release at 1 x 10^-6 M relative to control; type: functional, Macaca mulatta, Lung; outline: as §3
[17] = Antiallergic activity in passively sensitized rhesus monkey lungs assessed as inhibition of antigen-induced histamine release at 1 x 10^-5 M by fluorometric analysis relative to control; type: functional, Macaca mulatta, Lung; outline: as §3
[18] = Antiallergic activity in passively sensitized rhesus monkey lungs assessed as inhibition of antigen-induced slow reacting substance of anaphylaxis release at 1 x 10^-5 M relative to control; type: functional, Macaca mulatta, Lung; outline: as §3
[19] = Antiallergic activity in passively sensitized rhesus monkey lungs assessed as inhibition of antigen-induced histamine release at 5 x 10^-5 M by fluorometric analysis relative to control; type: functional, Macaca mulatta, Lung; outline: as §3
[20] = Antiallergic activity in passively sensitized rhesus monkey lungs assessed as inhibition of antigen-induced histamine release at 1 x 10^-4 M by fluorometric analysis relative to control; type: functional, Macaca mulatta, Lung; outline: as §3
Rattus norvegicus [21] = assay: Antiallergic activity in rat assessed as inhibition of egg albumin-induced passive cutaneous anaphylaxis at 3.4 mg/kg, iv treated for 30 secs followed by egg albumin-challenge measured after 30 mins relative to control; type: functional; settings: 0.5 h
Lung [22] = assay: Antiallergic activity in passively sensitized albino rat lungs assessed as inhibition of antigen-induced histamine release at 1 x 10^-9 M by fluorometric analysis relative to control; type: functional; outline: as §2
[23] = Antiallergic activity in passively sensitized rhesus monkey lungs assessed as inhibition of antigen-induced slow reacting substance of anaphylaxis release at 5 x 10^-6 M relative to control; type: functional, Macaca mulatta, Lung; outline: as §3
Rattus norvegicus [24] = assay: Antiallergic activity in rat assessed as inhibition of egg albumin-induced passive cutaneous anaphylaxis at 0.2 mg/kg, iv treated for 30 secs followed by egg albumin-challenge measured after 30 mins relative to control; type: functional; settings: 0.5 h
[25] = Antiallergic activity in passively sensitized rhesus monkey lungs assessed as inhibition of antigen-induced histamine release at 5 x 10^-6 M by fluorometric analysis relative to control; type: functional, Macaca mulatta, Lung; outline: as §3
Rattus norvegicus [26] = assay: Antiallergic activity in iv dosed rat assessed as inhibition of egg albumin-induced passive cutaneous anaphylaxis treated for 30 secs followed by egg albumin-challenge measured after 30 mins; type: functional; settings: 0.5 h, read-out: ID50 (the source's name)
Rattus norvegicus [27] = assay: Ratio of DSCG ID50 to compound ID50 for antiallergic activity in iv dosed rat; type: functional

| SMILES | inhibition in vivo at 25 mg/kg (Rattus norvegicus [3]) [%] | inhibition (INH) (Lung [5]) [%] | inhibition (INH) [6] [%] | inhibition (INH) (Lung [8]) [%] | inhibition (INH) (Lung [9]) [%] | inhibition (INH) [10] [%] | inhibition (INH) (Lung [12]) [%] | ED50 (Rattus norvegicus [13]) [mg/kg] | inhibition (INH) [14] [%] | inhibition (INH) [16] [%] | inhibition (INH) [17] [%] | inhibition (INH) [18] [%] | inhibition (INH) [19] [%] | inhibition (INH) [20] [%] | other results |
| --- | --- | --- | --- | --- | --- | --- | --- | --- | --- | --- | --- | --- | --- | --- | --- |
| CC(=O)C1=C(O)/C(=C(\C)Nc2ccc(N(C)C)cc2)C(=O)OC1=O |  |  |  |  |  |  |  |  |  |  |  |  |  |  | inhibition in vivo at 100 mg/kg (Rattus norvegicus [1]): 11% |
| CC(=O)Nc1cccc(N/C(C)=C2\C(=O)OC(=O)C(C(C)=O)=C2O)c1 | 53 |  |  |  |  |  |  |  |  |  |  |  |  |  | inhibition in vivo at 0.25 mg/kg (Rattus norvegicus [2]): 65% |
| CC(=O)C1=C(O)/C(=C(\C)Nc2ccc(O)c(N)c2)C(=O)OC1=O.Cl |  | 26 | 4 | 47 | 42 | 56 | 61 | 0.8 | 40 | -24 | 22 | 1 | 49 | 66 | Ratio (Rattus norvegicus [4]): 1; inhibition in vivo at 0.7 mg/kg (Rattus norvegicus [7]): 50%; ID30 [11]: 3.3 ×10⁻⁵ M; ID30 [15]: 1.3 ×10⁻⁵ M |
| CC(=O)C1=C(O)/C(=C(\C)Nc2ccc(N)c(O)c2)C(=O)OC1=O | 40 |  |  |  |  |  |  |  |  |  |  |  |  |  | inhibition in vivo at 3.4 mg/kg (Rattus norvegicus [21]): 50% |
| CC(=O)Nc1cc(N/C(C)=C2\C(=O)OC(=O)C(C(C)=O)=C2O)ccc1O | 50 | 53 |  | 86 | 88 |  | 76 |  | 33 |  | -31 | 5 | 25 |  | inhibition (INH) (Lung [22]): 43%; inhibition (INH) [23]: -11%; inhibition in vivo at 0.2 mg/kg (Rattus norvegicus [24]): 50%; inhibition (INH) [25]: -32% |
| CC(=O)C1=C(O)/C(=C(\C)Nc2cc(NC(=O)C(O)CO)cc(NC(=O)C(O)CO)c2)C(=O)OC1=O (centres undefined) |  |  | -30 |  |  | 7 |  | 2.9 |  | -7 | -20 | -0.5 |  | 7 | ED50 (Rattus norvegicus [26]): 0.0009 mg/kg; Ratio (Rattus norvegicus [27]): 1000 |
